These compounds were tested against T1, OR2W3 (Homo sapiens) (UniProt Q7Z3T1). Details: stereoisomer not certain.
T1 sequence (whole entry): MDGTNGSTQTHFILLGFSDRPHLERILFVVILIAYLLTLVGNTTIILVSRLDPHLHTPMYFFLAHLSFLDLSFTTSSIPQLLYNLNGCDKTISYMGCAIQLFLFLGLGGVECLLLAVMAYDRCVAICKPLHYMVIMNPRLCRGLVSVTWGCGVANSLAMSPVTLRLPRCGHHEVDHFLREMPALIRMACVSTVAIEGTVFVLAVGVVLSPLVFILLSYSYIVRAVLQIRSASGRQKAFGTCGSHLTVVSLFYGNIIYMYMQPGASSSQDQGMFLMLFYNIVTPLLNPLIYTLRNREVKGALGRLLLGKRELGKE
Procedure, shortened: (§1)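 Values were gathered from published papers (main text and supplementary material), with extra details requested from the original authors when needed, and checked for typos and inconsistencies. Each receptor–molecule pair is called responsive (active) if the original authors judged the measured signal statistically different from baseline, and non-responsive (inactive) otherwise. Assay methods varied by source, often transient mammalian cell-line luciferase assays. Recorded details include cell line, G-protein, co-transfected protein and tags.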

Odorant receptor agonist call, inactive:
CCC(O)CC, CC(C=O)Cc1ccc(C(C)(C)C)cc1 (stereo unspecified), CC(C)=CCCC(C)=CCCC(C)=CCO, CCCCCCCCCCCCCCCCCC(=O)[O-].[H+], CCCC(=O)CC, Cc1cccc(C)c1C, CCCCCCCCCCCCCC(=O)OCC, CC(O)C(=O)[O-].[H+] (stereo unspecified), CCCCCCCCCCCCCCCC(=O)OCC, Cc1cnc(C)cn1, CCCCCCCCCC(=O)OC, CCCCCCCCCCCCO, CCCCOCC(C)O (stereo unspecified), CCCCCCCCCCCC(=O)OC, CCCCCCCCCCCCCCCCCC(=O)OCC, CCCCCCCCCCCC(=O)O, CCCCCCCCCCCCCC(=O)O, COc1ccc2[nH]cc(CCNC(C)=O)c2c1, CCCCCCCC(=O)OC, CCCCCCCCCCCCCCCC(=O)[O-].[H+], CCCCCCCCCCCCCCCCCC(=O)OC

What follows are compounds tested against T2, OR3A1 (Homo sapiens) (UniProt P47881). Details: stereoisomer not certain.
T2 sequence (whole entry): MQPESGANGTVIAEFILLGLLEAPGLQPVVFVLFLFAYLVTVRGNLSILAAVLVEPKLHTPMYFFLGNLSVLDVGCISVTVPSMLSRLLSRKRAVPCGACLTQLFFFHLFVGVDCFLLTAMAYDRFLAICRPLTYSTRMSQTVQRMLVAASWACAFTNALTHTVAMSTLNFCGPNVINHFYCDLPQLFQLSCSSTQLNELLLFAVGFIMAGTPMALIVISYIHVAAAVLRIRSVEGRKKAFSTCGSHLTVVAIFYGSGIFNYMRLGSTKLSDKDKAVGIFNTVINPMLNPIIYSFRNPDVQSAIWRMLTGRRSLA
Procedure, shortened: as §1

Odorant receptor agonist call, active:
CC(C=O)Cc1ccc(C(C)(C)C)cc1 (stereo unspecified), CC(CC=O)c1ccccc1 (stereo unspecified), CC1=CC(=O)CC(C(C)C)C1 (stereo unspecified), CC(CC=O)CCc1ccccc1 (stereo unspecified), COc1ccc(CC(C)C=O)cc1 (stereo unspecified), Cc1ccc(CC(C)C=O)cc1 (stereo unspecified), CC(C=O)Cc1ccccc1 (stereo unspecified)

Odorant receptor agonist call, inactive:
CC(C=O)=Cc1ccccc1, CCC(O)c1ccccc1 (stereo unspecified), COc1ccc(COC=O)cc1, CC(=O)CCc1ccc(O)cc1, CCCCCCCC(=O)OCCCCCC, CC(=O)OCc1ccc2c(c1)OCO2, O=CCCc1ccccc1, CCCCCCCCCC(C)C=O (stereo unspecified)
